Most compounds without a hit are left out; they make up all but 1.9% or so of the library.
proCasp7 act: procaspase-7 activators, primary screen, counter-screen for procaspase-3 activator project, biochemical, absorbance, HTS, human | recombinant procaspase-7, Ac-DEVD-pNA absorbance 405 nm; D23A/D198A/D206A triple mutant, cannot self-cleave; scale: DMSO 0, 5 µM enzyme 100 | activation, % at 8.5 µM | 0.093% of 330,000 active;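 active = percent activation above the screen-wide mean plus 3 SD, cut at about 25% in these data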
Target sequence (P55210 whole entry D23A/D198A/D206A): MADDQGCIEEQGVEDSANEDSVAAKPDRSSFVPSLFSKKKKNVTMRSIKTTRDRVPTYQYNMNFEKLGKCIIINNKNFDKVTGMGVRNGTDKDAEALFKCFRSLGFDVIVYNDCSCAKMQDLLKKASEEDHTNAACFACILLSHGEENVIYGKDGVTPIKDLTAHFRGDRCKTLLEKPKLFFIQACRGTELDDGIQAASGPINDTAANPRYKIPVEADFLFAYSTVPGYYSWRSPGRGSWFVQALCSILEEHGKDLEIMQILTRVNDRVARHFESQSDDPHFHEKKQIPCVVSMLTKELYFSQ
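System: Procaspase-7 triple mutant (PC-7 D3A); measure: % activation from two-timepoint absorbance difference, scaled to controls; times: 1 h compound preincubation, 2 h substrate cleavage, 25 °C; also added: Ac-DEVD-pNA substrate, 400 µM as added; measured by: Epi-absorbance of released pNA at 405 nm, two timepoints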
proCasp3 act: activators of human procaspase-3 D3A mutant, primary screen, biochemical, absorbance, PC-3 D3A mutant, single concentration; Caspase-3 (Homo sapiens), P42574; recombinant procaspase-3 D3A, Ac-DEVD-pNA absorbance 405 nm; activation, % at 8.5 µM; 0.11% of 330,000 active;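 active = activation above the mean of all tested compounds plus 3 SD, cut at about 21% in these data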;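 also: 0% = DMSO alone and 100% = DMSO wells spiked with extra 5 µM PC-3 D3A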
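material = Procaspase-3 D3A mutant | probe or stimulus = Ac-DEVD-pNA | compound = single dose, 8.5 µM nominal compound, 0.8% DMSO | timing = 1 h preincubation, 2 h reaction | measured by = 405 nm absorbance of p-nitroaniline, reads at 0 and 120 min | benchmarks = DMSO-only low control, 5 µM PC-3 D3A high control | repeats = singlicate, each compound tested once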
IDE cell inh: human IDE inhibitors in live cells, primary screen, fluorescence polarization, HEK cells, FAbetaB substrate; Insulin-degrading enzyme (Homo sapiens), P14735; FAbetaB cleavage; inhibition, % at 5.59 µM; 0.41% of 320,000 active; AID 434962, 2010;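 active = percent inhibition above the average of all tested compounds plus 3 SD, set per screening campaign, cut at about 16% in these data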;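 also: IDE supplied by intact live HEK cells; FP after avidin binding of uncleaved biotin substrate so inhibition keeps polarization high; 0% = DMSO wells and 100% = 60 µM reference IDE inhibitor Ii1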
IDE cell activ: human IDE activators in live cells, primary screen, fluorescence polarization, HEK cells, FAbeta-B substrate. Insulin-degrading enzyme (Homo sapiens), P14735. FAbeta-B cleavage; 0% vehicle, 100% cell-free pure enzyme wells. activation, % at 5.96 µM. 0.073% of 340,000 active. AID 493087, 2011;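 active = activation above the mean of all tested compounds plus 3 SD, set per screening campaign, cut at about 17% in these data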
UBC13 inh: UBC13 polyubiquitin chain formation inhibitors, primary screen, biochemical, TR-FRET, uHTS; Ubiquitin-conjugating enzyme E2 N (Homo sapiens), P61088; inhibition, % at 20 µM; 0.47% of 330,000 active; in the data active = inhibition above about 45%, passing the limit was not always enough
Target sequence (P61088 whole entry, looked up): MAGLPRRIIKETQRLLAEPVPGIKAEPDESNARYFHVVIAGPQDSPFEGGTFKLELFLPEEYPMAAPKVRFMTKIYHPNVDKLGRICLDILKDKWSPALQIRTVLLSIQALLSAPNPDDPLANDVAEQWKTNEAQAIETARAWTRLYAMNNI
PHOSPHO1 block: PubChem AID 1565; Phosphoethanolamine/phosphocholine phosphatase (Homo sapiens), Q8TCT1; recombinant PHOSPHO1, absorbance phosphatase assay; inhibition, % at 13.3 µM; 1.1% of 290,000 active; in the data active = inhibition above about 60%
IDE inh confirm: human IDE inhibitors in live cells, confirmation, fluorescence polarization, HEK cells, FAbetaB substrate; inhibition, % at 5.59 µM; FAbetaB cleavage; 51% of 1,200 active; shares compounds with IDE cell inh;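 active = mean inhibition across triplicate wells above the cutoff set by the earlier primary insulin-degrading enzyme screen, cut at about 16% in these data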;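 also: 0% = DMSO wells and 100% = 60 µM reference IDE inhibitor Ii1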
HEK293 tox: cytotoxicity in HEK cells, cytotoxicity control for IDE inhibitor project, cell-based, luminescence; HEK293 cytotoxicity, ATP luminescence; shares compounds with IDE cell inh; 28% of 1,200 active; inhibition, % at 5.59 µM; in the data active = inhibition above about 22%;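 also: 0% = vehicle wells and 100% = reference cytotoxic drug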
IDE FP artifact: fluorescent or optically active artefacts, dose response, artefact control for IDE inhibitor project, biochemical, fluorescence polarization. shares compounds with IDE cell inh. FP counterscreen for fluorescent artifacts, IDE probe project. IC50, µM. 30 tested, under 10 active; call rule not given here
* marks the source's active call; other numbers are inactive results; . = no result shown.

SMILES	proCasp7 act	proCasp3 act	IDE cell inh	IDE cell activ	UBC13 inh	PHOSPHO1 block	IDE inh confirm	HEK293 tox	others
CC(=O)Nc1sc(C)c(C)c1C(=O)OCC(=O)N(C)c1c(N)n(Cc2ccccc2)c(=O)[nH]c1=O	3	1	-6	2	5	.	.	.
NNC(=O)/C(=C\c1ccc(Br)cc1)NC(=O)c1cccs1	8	0	17*	8	-6	32	7	8
Cc1ccc(C)c(NC(=O)CN(C)C(=O)c2cc3ccccc3oc2=O)c1	5	11	7	-2	3	.	.	.
CCN(CC)C1CCN(C(=O)c2ccc(OC3CCN(Cc4ccccn4)CC3)cc2)C1 (stereo unspecified)	-4	-3	-3	10	-5	8	.	.
CC1(C(=O)NC(=S)NNC(=O)c2ccncc2)CCCCC1	-21	-14	4	-3	9	-9	.	.
CCN(CC)CCCN(C(=O)c1ccc(Br)cc1)c1nc(-c2ccc(OC)cc2)cs1	-10	2	6	4	26	3	.	.
Cc1ccc(-c2c(CC(=O)O)c(C)nc3sc4c(c23)CCCC4)cc1	12	10	3	3	-1	20	.	.
COc1ccc2nc(NC(=O)CN(c3ccc(C)cc3)S(=O)(=O)c3c(C)nn(C)c3C)sc2c1	-3	-1	16*	-1	10	36	5	15
CCN(CC)c1ccc2c(c1)OC(N)=C(C#N)C2c1cccnc1 (stereo unspecified)	-8	7	49*	-28	-52	37	31*	70*
COc1cc(/C=C(\C#N)c2nc3ccccc3o2)ccc1O	-22	-19	88*	-224	-491	24	84*	18
COc1ccc(COC(=O)CCNC(=O)c2ccc(Cl)cc2)cc1	-6	1	0	2	1	.	.	.
Clc1cccc(-c2nnc(SCc3nc4ccccc4[nH]3)n2-c2ccccc2)c1	.	.	.	.	.	.	.	.	IDE FP artifact=>55
O=C1CSC(=S)N1CC1CCCO1 (stereo unspecified)	-20	-10	18*	-9	1	5	14	11
Cn1c(CSc2nc3ccccc3s2)nc2ccccc21	8	2	7	3	11	7	.	.
O=C(CN1C(=O)/C(=C/c2ccccc2)SC1=S)NC1C=CS(=O)(=O)C1 (stereo unspecified)	-12	6	-2	10	-15	18	.	.
CCOc1ccc(Nc2ccnc3cc(Cl)ccc23)cc1	5	9	17*	-16	7	46	15	36*
Cc1ccc(S(=O)(=O)Nc2cc(C(C(=O)OC(C)C)C(=O)C(F)(F)F)c(O)c3ccccc23)c(C)c1 (stereo unspecified)	-26	-23	22*	-2	-19	-11	4	16
O=C(/C=C/c1ccc(OCc2cccc(Cl)c2)cc1)N1CCOCC1	6	1	18*	-6	11	24	10	18
CCCCN1C(=O)C2Cc3c([nH]c4ccccc34)CN2C1=S (stereo unspecified)	-8	-2	30*	-33	-5	-11	94*	13
Cc1nc2c(ccc3nc(NC(=O)c4ccc5c(c4)OCCO5)sc32)s1	3	6	19*	-21	13	3	6	31*
Cc1ccc(S(=O)(=O)N(C)C)cc1NC(=O)c1cc(=O)c2ccccc2o1	0	4	6	5	1	19	.	.
CCCCCN(C(=O)CCC(=O)OCC(=O)c1ccc(C(C)CC)cc1)c1c(N)n(CCCC)c(=O)[nH]c1=O (stereo unspecified)	4	-2	17*	-4	-21	.	10	13

Bioassay records from PubChem BioAssay.
